According to ChEMBL document CHEMBL3112482, “Nonclassical antifolates, part 5. Benzodiazepine analogs as a new class of DHFR inhibitors: synthesis, antitumor testing and molecular modeling study” (Eur J Med Chem, 2014):

Experiments:
NCI-H23 = assay: Growth inhibition of human NCI-H23 cells at 10 uM after 48 hrs; type: functional; conditions: NCI-H23, 48 h, read-out: GI
Procedure, shortened: (§1)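 Single-dose primary screen in the NCI 60 human tumour cell line panel, run at the NCI facility. The panel covers nine subpanels: leukaemia, non-small cell lung, colon, CNS, melanoma, ovarian, renal, prostate and breast. Read-out was percent growth of treated cells, shown as a mean graph and reported as percent growth inhibition.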

PC-3 = assay: Growth inhibition of human PC3 cells at 10 uM after 48 hrs; type: functional; conditions: PC-3, 48 h, read-out: GI; procedure, shortened: as §1
T47D = assay: Growth inhibition of human T47D cells at 10 uM after 48 hrs; type: functional; conditions: read-out: GI
Procedure, shortened: (§2)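 NCI 60-cell-line disease-oriented human tumor panel, single-dose primary screen at 10 µM. Data given as mean-graph percent growth of treated cells, reported as percent growth inhibition (GI %).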

[1] = Growth inhibition of human SF539 cells at 10 uM after 48 hrs; type: functional; conditions: SF-539, 48 h, read-out: GI; procedure, shortened: as §2
TK-10 = assay: Growth inhibition of human TK10 cells at 10 uM after 48 hrs; type: functional; conditions: TK-10, 48 h, read-out: GI; procedure, shortened: as §2
MDA-MB-231 = assay: Growth inhibition of human MDA-MB-231 cells at 10 uM after 48 hrs; type: functional; conditions: MDA-MB-231, 48 h, read-out: GI; procedure, shortened: as §1
NCI-H322M = assay: Growth inhibition of human NCI-H322M cells at 10 uM after 48 hrs; type: functional; conditions: read-out: GI; procedure, shortened: as §1
[2] = Growth inhibition of human RXF393 cells at 10 uM after 48 hrs; type: functional; conditions: RXF 393, 48 h, read-out: GI; procedure, shortened: as §1
[3] = Growth inhibition of human OVCAR4 cells at 10 uM after 48 hrs; type: functional; conditions: OVCAR-4, 48 h, read-out: GI; procedure, shortened: as §1
OVCAR-3 = assay: Growth inhibition of human OVCAR3 cells at 10 uM after 48 hrs; type: functional; conditions: OVCAR-3, 48 h, read-out: GI; procedure, shortened: as §1
[4] = Growth inhibition of human Hs 578T cells at 10 uM after 48 hrs; type: functional; conditions: read-out: GI; procedure, shortened: as §1
[5] = Growth inhibition of human OVCAR5 cells at 10 uM after 48 hrs; type: functional; conditions: OVCAR-5, 48 h, read-out: GI; procedure, shortened: as §1
SW-620 = assay: Growth inhibition of human SW620 cells at 10 uM after 48 hrs; type: functional; conditions: SW-620, 48 h, read-out: GI; procedure, shortened: as §2
SK-OV-3 = assay: Growth inhibition of human SKOV3 cells at 10 uM after 48 hrs; type: functional; conditions: SK-OV-3, 48 h, read-out: GI; procedure, shortened: as §2
[6] = Growth inhibition of human HCC2998 cells at 10 uM after 48 hrs; type: functional; conditions: HCC 2998, 48 h, read-out: GI; procedure, shortened: as §1
SN12C = assay: Growth inhibition of human SN12C cells at 10 uM after 48 hrs; type: functional; conditions: read-out: GI; procedure, shortened: as §2
SK-MEL-28 = assay: Growth inhibition of human SK-MEL-28 cells at 10 uM after 48 hrs; type: functional; conditions: SK-MEL-28, 48 h, read-out: GI; procedure, shortened: as §2
MOLT-4 = assay: Growth inhibition of human MOLT4 cells at 10 uM after 48 hrs; type: functional; conditions: MOLT-4, 48 h, read-out: GI; procedure, shortened: as §1
SNB-19 = assay: Growth inhibition of human SNB19 cells at 10 uM after 48 hrs; type: functional; conditions: SNB-19, 48 h, read-out: GI; procedure, shortened: as §2
[7] = Growth inhibition of human EKVX cells at 10 uM after 48 hrs; type: functional; conditions: read-out: GI; procedure, shortened: as §1
K562 = assay: Growth inhibition of human K562 cells at 10 uM after 48 hrs; type: functional; conditions: K562, 48 h, read-out: GI; procedure, shortened: as §1
SF-268 = assay: Growth inhibition of human SF268 cells at 10 uM after 48 hrs; type: functional; conditions: SF-268, 48 h, read-out: GI; procedure, shortened: as §2
IGROV-1 = assay: Growth inhibition of human IGROV1 cells at 10 uM after 48 hrs; type: functional; conditions: IGROV-1, 48 h, read-out: GI; procedure, shortened: as §1
NCI-H226 = assay: Growth inhibition of human NCI-H226 cells at 10 uM after 48 hrs; type: functional; conditions: NCI-H226, 48 h, read-out: GI; procedure, shortened: as §1
OVCAR-8 = assay: Growth inhibition of human OVCAR8 cells at 10 uM after 48 hrs; type: functional; conditions: OVCAR-8, 48 h, read-out: GI; procedure, shortened: as §1
SK-MEL-2 = assay: Growth inhibition of human SK-MEL-2 cells at 10 uM after 48 hrs; type: functional; conditions: SK-MEL-2, 48 h, read-out: GI; procedure, shortened: as §2
[8] = Growth inhibition of human UO31 cells at 10 uM after 48 hrs; type: functional; conditions: UO-31, 48 h, read-out: GI; procedure, shortened: as §2
MCF7 = assay: Growth inhibition of human MCF7 cells at 10 uM after 48 hrs; type: functional; conditions: MCF7, 48 h, read-out: GI; procedure, shortened: as §1
HT-29 = assay: Growth inhibition of human HT-29 cells at 10 uM after 48 hrs; type: functional; conditions: HT-29, 48 h, read-out: GI; procedure, shortened: as §1
HL-60(TB) = assay: Growth inhibition of human HL-60(TB) cells at 10 uM after 48 hrs; type: functional; conditions: HL-60, 48 h, read-out: GI
Procedure, shortened: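 NCI 60-cell-line human tumour panel covering nine subpanels (leukaemia, non-small cell lung, colon, CNS, melanoma, ovarian, renal, prostate, breast), run at the NCI facility. Primary screen tested a single dose of each compound. Read-out was percent growth of treated cells versus untreated cells, reported from the mean graph as percentage growth inhibition.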

[9] = Growth inhibition of human NCI-ADR-RES cells at 10 uM after 48 hrs; type: functional; conditions: read-out: GI; procedure, shortened: as §1
KM12 = assay: Growth inhibition of human KM12 cells at 10 uM after 48 hrs; type: functional; conditions: KM12, 48 h, read-out: GI; procedure, shortened: as §1
CAKI-1 = assay: Growth inhibition of human CAKI-1 cells at 10 uM after 48 hrs; type: functional; conditions: CAKI-1, 48 h, read-out: GI; procedure, shortened: as §1
CCRF-CEM = assay: Growth inhibition of human CCRF-CEM cells at 10 uM after 48 hrs; type: functional; conditions: read-out: GI; procedure, shortened: as §1
DU-145 = assay: Growth inhibition of human DU145 cells at 10 uM after 48 hrs; type: functional; conditions: DU-145, 48 h, read-out: GI; procedure, shortened: as §1
786-0 = assay: Growth inhibition of human 786-0 cells at 10 uM after 48 hrs; type: functional; conditions: 786-0, 48 h, read-out: GI; procedure, shortened: as §1
SR = assay: Growth inhibition of human SR cells at 10 uM after 48 hrs; type: functional; conditions: read-out: GI; procedure, shortened: as §2
SNB-75 = assay: Growth inhibition of human SNB75 cells at 10 uM after 48 hrs; type: functional; conditions: SNB-75, 48 h, read-out: GI; procedure, shortened: as §2
Dihydrofolate reductase = target: T1, Dihydrofolate reductase (Bos taurus, UniProt P00376); assay: Inhibition of bovine liver DHFR measured for every 1 min of 10 mins
T1 sequence (P00376 whole entry): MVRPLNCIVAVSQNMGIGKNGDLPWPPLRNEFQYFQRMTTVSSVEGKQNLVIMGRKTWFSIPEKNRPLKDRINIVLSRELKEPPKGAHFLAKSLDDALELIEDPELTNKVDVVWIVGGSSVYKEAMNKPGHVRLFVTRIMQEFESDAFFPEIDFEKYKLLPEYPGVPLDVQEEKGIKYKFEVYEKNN

In the case of `Cc1nc2c(c(-c3ccc(Br)cc3)n1)CCC/C2=C\c1ccc(Br)cc1`, the inhibition of growth at 10 µM (NCI-H23) is reported as < 30%, the inhibition of growth at 10 µM (PC-3) is reported as < 30% and the inhibition of growth at 10 µM (T47D) is reported as < 30%. For the same compound, the inhibition of growth at 10 µM [1] was < 30%, the inhibition of growth at 10 µM (TK-10) was < 30% and the inhibition of growth at 10 µM (MDA-MB-231) was < 30%. The inhibition of growth at 10 µM (NCI-H322M) was < 30%, the inhibition of growth at 10 µM [2] was < 30% and the inhibition of growth at 10 µM [3] was < 30%. The inhibition of growth at 10 µM (OVCAR-3) was < 30%, the inhibition of growth at 10 µM [4] was < 30% and the inhibition of growth at 10 µM [5] was < 30%. For the same compound, the inhibition of growth at 10 µM (SW-620) was < 30%, the inhibition of growth at 10 µM (SK-OV-3) was < 30% and the inhibition of growth at 10 µM [6] was < 30%. The inhibition of growth at 10 µM (SN12C) was < 30%, the inhibition of growth at 10 µM (SK-MEL-28) was < 30% and the inhibition of growth at 10 µM (MOLT-4) was < 30%. The inhibition of growth at 10 µM (SNB-19) was < 30%, the inhibition of growth at 10 µM [7] was < 30% and the inhibition of growth at 10 µM (K562) was < 30%. For the same compound, the inhibition of growth at 10 µM (SF-268) was < 30%, the inhibition of growth at 10 µM (IGROV-1) was < 30% and the inhibition of growth at 10 µM (NCI-H226) was < 30%. The inhibition of growth at 10 µM (OVCAR-8) was < 30%, the inhibition of growth at 10 µM (SK-MEL-2) was < 30% and the inhibition of growth at 10 µM [8] was < 30%. For the same compound, the inhibition of growth at 10 µM (MCF7) was 56.7%, the inhibition of growth at 10 µM (HT-29) was < 30% and the inhibition of growth at 10 µM (HL-60(TB)) was < 30%. For the same compound, the inhibition of growth at 10 µM [9] was < 30%, the inhibition of growth at 10 µM (KM12) was < 30% and the inhibition of growth at 10 µM (CAKI-1) was < 30%. For the same compound, the inhibition of growth at 10 µM (CCRF-CEM) was < 30%, the inhibition of growth at 10 µM (DU-145) was < 30% and the inhibition of growth at 10 µM (786-0) was < 30%. For the same compound, the inhibition of growth at 10 µM (SR) was < 30% and the inhibition of growth at 10 µM (SNB-75) was < 30%.
For `Nc1nc2c(c(-c3ccc(Br)cc3)n1)CCC/C2=C\c1ccc(Br)cc1`, the inhibition of growth at 10 µM (NCI-H23) was < 30%, the inhibition of growth at 10 µM (PC-3) was < 30% and the inhibition of growth at 10 µM (T47D) was < 30%. The inhibition of growth at 10 µM [1] was < 30%, the inhibition of growth at 10 µM (TK-10) was < 30% and the inhibition of growth at 10 µM (MDA-MB-231) was < 30%. For the same compound, the inhibition of growth at 10 µM (NCI-H322M) was < 30%, the inhibition of growth at 10 µM [2] was < 30% and the inhibition of growth at 10 µM [3] was < 30%. For the same compound, the inhibition of growth at 10 µM (OVCAR-3) was < 30%, the inhibition of growth at 10 µM [4] was < 30% and the inhibition of growth at 10 µM [5] was < 30%. The inhibition of growth at 10 µM (SW-620) was < 30%, the inhibition of growth at 10 µM (SK-OV-3) was < 30% and the inhibition of growth at 10 µM [6] was 51.5%. The inhibition of growth at 10 µM (SN12C) was < 30%, the inhibition of growth at 10 µM (SK-MEL-28) was < 30% and the inhibition of growth at 10 µM (MOLT-4) was < 30%. The inhibition of growth at 10 µM (SNB-19) was < 30%, the inhibition of growth at 10 µM [7] was < 30% and the inhibition of growth at 10 µM (K562) was < 30%. The inhibition of growth at 10 µM (SF-268) was < 30%, the inhibition of growth at 10 µM (IGROV-1) was < 30% and the inhibition of growth at 10 µM (NCI-H226) was < 30%. For the same compound, the inhibition of growth at 10 µM (OVCAR-8) was < 30%, the inhibition of growth at 10 µM (SK-MEL-2) was < 30% and the inhibition of growth at 10 µM [8] was < 30%. The inhibition of growth at 10 µM (MCF7) was 61.4%, the inhibition of growth at 10 µM (HT-29) was 67.8% and the inhibition of growth at 10 µM (HL-60(TB)) was < 30%. For the same compound, the inhibition of growth at 10 µM [9] was < 30%, the inhibition of growth at 10 µM (KM12) was 53% and the inhibition of growth at 10 µM (CAKI-1) was < 30%. The inhibition of growth at 10 µM (CCRF-CEM) was < 30%, the inhibition of growth at 10 µM (DU-145) was < 30% and the IC50 (Dihydrofolate reductase) was 16 µM. For the same compound, the inhibition of growth at 10 µM (786-0) was < 30%, the inhibition of growth at 10 µM (SR) was 54.1% and the inhibition of growth at 10 µM (SNB-75) was < 30%.
